Source: PubChem BioAssay
This is a sample that favours compounds with a hit; in the whole collection about 3.7% have one here.
Kir21 block: inhibitors of mouse Kir2.1 inward-rectifier potassium channel; actives 0.85% (n = 310,000); B-score at 10 µM; HEK293-Kir2.1, FluxOR thallium flux fluorescence; active compounds read low; AID 1672, 2009;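 active = fluorescence ratio B-score at or below minus 3 SD of library scores, with starting-brightness B-score within 2 SD, cut at about -4.2 in these data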;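 also: channel flux triggered by added potassium and thallium sulfate stimulus; B-score of peak minus minimum fluorescence over baseline after thallium stimulus; more negative B-score means stronger Kir2.1 block with less thallium influx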
KCNQ1 act: potentiators or activators of KCNQ1 channel, primary screen, cell-based, thallium flux, high-throughput | Potassium voltage-gated channel subfamily KQT member 1 (Homo sapiens), P51787 | CHO-K1 KCNQ1, thallium flux FluxOR fluorescence; active compounds read high | B-score at 10 µM | actives 0.35% (n = 310,000) | AID 2648, 2010;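 active = fluorescence ratio B-score, a plate-corrected score, at least three library SD, with initial intensity B-score within 5 SD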
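Assay system: CHO-K1 cells stably expressing KCNQ1; Medium: assay buffer with matched DMSO; Also added: K+/Tl+ depolarizing stimulus; Dosing: single dose; Timing: dye 90 min, compound 20 min, room temperature; Measured by: kinetic FluxOR thallium fluorescence, 10-s 1-Hz baseline, 110-s post-stimulus read; Read-out: peak-minus-minimum fluorescence over initial fluorescence, negative-control normalized, B-scored.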
hERG protect: hERG rescue from dofetilide block, primary screen, cell-based, CHO-hERG, FluxOR thallium flux, dofetilide IC70; dofetilide IC70 present; activation (rescue from dofetilide block), less the hit threshold, % at 10 µM; actives 0.51% (n = 310,000);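 active = activation above the mean of controls blocked by dofetilide plus 5 SD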;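 also: thallium influx through hERG after potassium depolarization seen as dye fluorescence rise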
KCNK3 inh: human KCNK3 channel inhibitors, primary screen, CHO cells, FluxOR thallium flux, B-score; Potassium channel subfamily K member 3 (Homo sapiens), O14649; FluxOR fluorescence; active compounds read low; B-score at 10 µM; actives 0.84% (n = 340,000); AID 602410, 2012;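 active = B-score under library mean minus 4 SD, starting fluorescence ratio at most library mean plus 5 SD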;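 also: more negative B-score means stronger inhibition of thallium flux through KCNK3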
Target sequence (O14649 whole entry, looked up): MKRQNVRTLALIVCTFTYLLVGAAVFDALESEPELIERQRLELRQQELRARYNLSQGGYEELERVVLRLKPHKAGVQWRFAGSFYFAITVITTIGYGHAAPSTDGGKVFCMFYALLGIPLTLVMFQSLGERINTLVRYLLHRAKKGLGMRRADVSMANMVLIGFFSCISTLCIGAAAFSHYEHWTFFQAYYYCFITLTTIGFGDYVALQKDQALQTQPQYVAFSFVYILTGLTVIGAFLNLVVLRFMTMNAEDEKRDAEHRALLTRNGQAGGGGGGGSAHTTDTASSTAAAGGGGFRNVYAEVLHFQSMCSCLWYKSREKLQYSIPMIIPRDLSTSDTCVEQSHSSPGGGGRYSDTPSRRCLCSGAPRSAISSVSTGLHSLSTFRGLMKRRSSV
KCNK9 inh: KCNK9 potassium channel inhibitors, primary screen, HEK293 cells, thallium flux. FluxOR thallium flux fluorescence; active compounds read low. B-score at 10 µM. actives 1.2% (n = 310,000). AID 488922, 2010;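 active = ratio B-score over 3 SD below the library mean, with starting fluorescence within 5 SD of its mean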;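 also: negative B-score means less thallium flux so channel inhibition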
KCNQ1 inh: inhibitors of human KCNQ1 channel, primary screen, cell-based, thallium flux, high-throughput | Potassium voltage-gated channel subfamily KQT member 1 (Homo sapiens), P51787 | CHO-K1 KCNQ1, FluxOR thallium flux fluorescence; active compounds read high | B-score at 10 µM | actives 1.3% (n = 310,000);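 active = compounds whose thallium flux B-score, printed positive for inhibition, exceeds three library SD while starting fluorescence stays within three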;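 also: channel opened by potassium depolarization with thallium stimulus after 20 min compound exposure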
KCNK9 block conf: KCNK9 potassium channel inhibitors, confirmation, HEK293 cells, thallium flux, duplicate. FluxOR thallium flux fluorescence. actives 43% (n = 4,900). shares compounds with KCNK9 inh. inhibition, % at 10 µM;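 active = thallium signal inhibited by more than 5 SD of the compound-free buffer control wells, on both duplicate plates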;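 also: 0% = assay buffer control wells without compound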
Kir21 sel: mouse Kir2.1 channel inhibition, confirmation, selectivity assay for KCNK9 modulator project, cell-based, HEK293, thallium flux; shares compounds with KCNK9 inh; Kir2.1 cells, FluxOR thallium flux fluorescence; inhibition, % at 10 µM; actives 4% (n = 4,900);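 active = thallium signal drop more than 5 SD beyond the mean of the no-compound control wells, seen in both duplicate plates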;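 also: signal is fluorescence rise after thallium addition divided by baseline fluorescence; plate controls were assay buffer only for no effect and full block by chlorpromazine control for full effect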
HEK293 Tl ctr: thallium flux in non-induced HEK293 cells, confirmation, counter-screen for KCNK9 inhibitor project, cell-based, second counter screen, non-induced KCNK9-HEK293 | FluxOR thallium flux | actives 40% (n = 4,900) | AID 492997, 2010 | inhibition, % at 10 µM | shares compounds with KCNK9 inh;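 active = thallium signal drop beyond 5 SD of the untreated control mean, on both duplicate plates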;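 also: plate controls were buffer only IC0 wells for no effect and SID17386958 at its maximal inhibitory level for full effect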
* marks the source's active call; other numbers are inactive results; i = inactive; / = not tested or not shown; ! = not active in a repeat.

SMILES | Kir21 block | KCNQ1 act | hERG protect | KCNK3 inh | KCNK9 inh | KCNQ1 inh | KCNK9 block conf | Kir21 sel | HEK293 Tl ctr
C[C@H](CO)N1C[C@H](C)[C@@H](CN(C)S(=O)(=O)c2ccccc2)Oc2c(NC(=O)c3ccncc3)cccc2C1=O | / | / | / | i | / | / | / | / | /
COc1ccc(-c2cc(C(=O)N3CCCCCC3)c3ccccc3n2)cc1 | / | / | / | i | / | / | / | / | /
O=C(/C=C/c1cccc([N+](=O)[O-])c1)N1CCN(c2ccc(F)cc2)CC1 | -0.25 | i | -3 | i | i | i | / | / | /
COc1ccc(/C=C2\SC(N3CCCCC3)=NC2=O)cc1OC | -0.31 | i | -4 | i | i | i | / | / | /
CCc1ccc(-c2csc3nc[nH]c(=O)c23)cc1 | 1.1 | i | 0 | i | i | i | / | / | /
CN[C@H]1CC[C@@H](c2ccc(Cl)c(Cl)c2)c2ccccc21 | -6.2* | i | / | i | -8.6*! | i | 34%* | i | /
CCOc1ccccc1NS(=O)(=O)c1ccc2[nH]c(=O)ccc2c1 | -1.4 | i | -3 | i | i | i | / | / | /
CN(C)CCn1c(=O)n(C2CCCCC2)c(=O)c2c3c(sc21)CCCCC3 | 3.3 | i | -5 | i | i | i | i | i | i
COc1ccc(C)cc1Nc1n[n+](-c2ccccc2)c(-c2c(Cl)cccc2Cl)s1 | -3.5 | i | -32 | / | -15* | 11* | 64%* | 33%* | 36%*
Cc1ccc(CSCCNC(=O)c2ccc(Cl)c(S(=O)(=O)N3CCOCC3)c2)cc1 | -1.7 | i | -15 | i | i | i | i | i | i
COc1ccc(C2c3ccc4ccccc4c3Oc3ncn(CCO)c(=N)c32)cc1OC (configuration not stated) | -1.8 | i | -10 | i | i | i | / | / | /
COc1ccc(C(=O)CSc2nc3ccccc3n2CC(=O)c2ccccc2)cc1 | 0 | i | -10 | i | i | i | / | / | /
COc1ccc(C(=O)CSc2nc(C(C)(C)C)nc3ccccc23)cc1 | 0.69 | i | -4 | i | -10* | i | 46%* | 35%* | 30%*
O=C(c1cc(COc2ccc(F)cc2F)on1)N1CC[C@@H]2CCCC[C@H]2C1 | -0.09 | i | -13 | i | i | i | i | i | i
O=C(O)c1cccc(-n2sc3ccccc3c2=O)c1 | / | / | / | i | / | / | / | / | /
O=C(Cc1ccccc1[N+](=O)[O-])N1CCc2ccccc2C1 | 0.1 | i | -7 | i | i | i | / | / | /
O=c1oc(-c2ccccc2)c(-c2ccccc2)c2ccccc12 | / | / | / | i | / | / | / | / | /
CCN1CC=C2C(C#N)=C(N)C(C#N)(C#N)[C@H](c3cccc(OC)c3OC)[C@H]2C1 | -3.8 | i | -16 | i | i | i | / | / | /
CC(C)C(=O)N[C@@H]1c2ccccc2CC[C@@H]1O | / | / | / | i | / | / | / | / | /
CC(=O)NC(c1ccc(C(C)C)cc1)c1c(O)ccc2ccccc12 (configuration not stated) | -0.5 | i | -2 | i | i | i | / | / | /
C=C(C)Cn1c(C)cc(C)c(S(=O)(=O)c2cccc(C)c2)c1=O | -1 | i | -14 | i | -8.4* | i | 54%* | 44%* | 44%*
O=C(Cc1ccccc1)NC1CCN(C(=O)c2ccc([N+](=O)[O-])cc2)CC1 | 0.95 | i | -3 | i | i | i | / | / | /
O=C1NC(=S)SC1=Cc1ccc2c(c1)OCO2 | / | / | / | i | / | / | / | / | /
Cc1ccc2sc(NNC(=O)c3cc(=O)c4ccccc4o3)nc2c1C | -0.55 | i | -21 | i | i | i | i | i | i
O=c1[nH]c(C2CC2)nc2sc3c(c12)CCCC3 | -0.03 | i | -6 | i | i | i | / | / | /
SMILES | Kir21 block | KCNQ1 act | hERG protect | KCNK3 inh | KCNK9 inh | KCNQ1 inh | KCNK9 block conf | Kir21 sel | HEK293 Tl ctr
Cc1ccc(S(=O)(=O)Oc2ccccc2-c2ccccc2)cc1 | / | / | / | i | / | / | / | / | /
CCN(CC)CCSc1nnc2c3ccccc3n(Cc3ccccc3)c2n1 | -1.6 | i | -20 | i | i | i | / | / | /
Clc1nc(-c2cccnc2)nc2scc(-c3ccccc3)c12 | -0.08 | i | -9 | i | i | i | / | / | /
COC(=O)c1ccccc1Oc1ccc(NC(=O)CCCl)cc1 | -0.56 | i | -12 | i | i | i | / | / | /
O=C(NCCC1=CCCCC1)C(=O)c1c[nH]c2ccccc12 | 0.09 | i | -8 | i | i | i | / | / | /
Cc1ccc2nsnc2c1S(=O)(=O)N1CCN(C)CC1 | -0.32 | i | -1 | i | i | i | / | / | /
Clc1ccc(OCCn2ccnc2)c(Cl)c1 | -2.5 | i | -7 | i | i | i | / | / | /
CNC(=S)N1N=C(c2cccs2)CC1c1ccc(F)cc1 (configuration not stated) | 0.22 | i | -9 | i | i | i | / | / | /
NNC1=N[C@H]2CS(=O)(=O)C[C@H]2S1 | 0.44 | i | -2 | i | i | i | / | / | /
CCCc1cc(=O)[nH]c(SCC(=O)N2CCCCCC2)n1 | / | / | / | i | / | / | / | / | /
CC(=O)N/N=C(\C)CC(=O)NC(C)(C)C | 0.19 | i | -4 | i | i | i | / | / | /
CC(NC(=O)c1ccc(F)cc1)C(=O)NC1=NCCS1 (configuration not stated) | -0.36 | i | -1 | i | i | i | / | / | /
